Values after ≈ are worked out from the molar mass of the structure shown. Active and inactive are the calls of the source. The rule behind the calls is not given here.
Experiments:
Pseudomonas aeruginosa = assay: Antimicrobial activity against Pseudomonas aeruginosa; assay type: functional
Poliovirus 1 = assay: Antiviral activity against Sb1 virus infected in Vero76 cells assessed as reduction in virus plaque formation after 4 days by MTT assay; assay type: functional, organism-based; conditions: Enterovirus C, Sabin, Vero 76, 96 h
[1] = Cytotoxicity against mock-infected african green monkey Vero76 cells assessed as reduction in cell viability after 96 hrs by MTT assay; assay type: cell-based, Vero; conditions: chlorocebus sabaeus
[2] = tested on: Human immunodeficiency virus 1; assay: Antiviral activity against HIV1 infected in MT4 cells assessed as virus-induced cytopathogenicity after 4 days; assay type: functional, organism-based
Vaccinia virus = assay: Antiviral activity against VV infected in Vero76 cells assessed as reduction in virus plaque formation after 4 days by MTT assay; assay type: functional, organism-based; conditions: Orthopoxvirus vaccinia; Vero 76
Coxsackievirus B2 = assay: Antiviral activity against CVB2 infected in Vero76 cells assessed as reduction in virus plaque formation after 4 days by MTT assay; assay type: functional, organism-based; conditions: Enterovirus B, Vero 76, 96 h
[3] = tested on: Vesicular stomatitis virus; assay: Antiviral activity against VSV infected in Vero76 cells assessed as reduction in virus plaque formation after 4 days by MTT assay; assay type: functional, organism-based; conditions: Vero 76
[4] = tested on: Bovine viral diarrhea virus 1; assay: Antiviral activity against BVDV infected in MDBK cells assessed as protection against virus-induced cytopathogenicity after 4 days by MTT assay; assay type: functional, organism-based; conditions: Bovine viral diarrhea virus isolates and strains, 96 h
Summary of the method: (§1)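 MDBK (BVDV) or BHK-21 (YFV) cells were seeded at 3 × 10^4 or 5 × 10^4 cells/well respectively and grown overnight to confluent monolayers at 37 °C in 5% CO2. Monolayers were infected at m.o.i. 0.01 in serum-free medium. After 1 h, MEM Earle's with 1% FCS was added, with or without serial compound dilutions. After 3–4 days at 37 °C, viability was read by MTT. EC50 was taken as 50% protection from virus-induced cytopathogenicity.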

[5] = tested on: Respiratory syncytial virus; assay: Antiviral activity against RSV infected in Vero76 cells assessed as reduction in virus plaque formation after 4 days by MTT assay; assay type: functional, organism-based; conditions: human respiratory syncytial virus, Vero 76, 96 h
Human alphaherpesvirus 1 = assay: Antiviral activity against HSV1 infected in Vero76 cells assessed as reduction in virus plaque formation after 4 days by MTT assay; assay type: functional, organism-based; conditions: Human alphaherpesvirus 1, Vero 76, 96 h
Yellow fever virus = assay: Antiviral activity against YFV infected in BHK21 cells assessed as protection against virus-induced cytopathogenicity after 4 days by MTT assay; assay type: functional, organism-based; conditions: BHK-21, 96 h; summary of the method: as §1
[6] = Cytotoxicity against mock-infected BHK cells assessed as reduction in cell viability after 96 hrs by MTT assay; assay type: cell-based, Mesocricetus auratus; conditions: hamster
Summary of the method: (§2)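 Cytotoxicity run in parallel with the antiviral assays. MDBK seeded at 6 × 10^5 and BHK at 1 × 10^6 cells/mL in maintenance medium with or without serial compound dilutions. Incubated 48–96 h at 37 °C, 5% CO2, then viability read by MTT. CC50 is the concentration reducing mock-infected cell viability by 50%.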

[7] = Cytotoxicity against mock-infected MDBK cells assessed as reduction in cell viability after 96 hrs by MTT assay; assay type: cell-based, Bos taurus; conditions: cattle; summary of the method: as §2
[8] = Cytotoxicity against mock-infected human MT4 cells assessed as reduction in cell viability after 96 hrs by MTT assay; assay type: cell-based
Summary of the method: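 Exponentially growing MT-4 cells seeded at 1 × 10^5 cells/mL in RPMI-1640 with 10% FCS, penicillin and streptomycin, with or without serial compound dilutions. Incubated at 37 °C, 5% CO2; viability read by MTT after 96 h. CC50 is the concentration reducing mock-infected cell viability by 50%.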

Candida = assay: Antimicrobial activity against Candida
[9] = tested on: Mammalian orthoreovirus 1; assay: Antiviral activity against Reo virus 1 infected in BHK21 cells assessed as protection against virus-induced cytopathogenicity after 4 days by MTT assay; assay type: functional, organism-based; conditions: Mammalian orthoreovirus 1, BHK-21, 96 h

SMILES | MIC (Pseudomonas aeruginosa) | EC50 (Poliovirus 1) | CC50 at 96 h [1] | Activity [2] | Activity (Vaccinia virus) | EC50 (Coxsackievirus B2) | Activity [3] | EC50 [4] | EC50 [5] | EC50 (Human alphaherpesvirus 1) | EC50 (Yellow fever virus) | CC50 at 96 h [6] | CC50 at 96 h [7] | CC50 at 96 h [8] | MIC (Candida) | EC50 [9]
CCn1cc(C(=O)O)c(=O)c2cc(F)c(N3CCNCC3)cc21 [NORFLOXACIN] | 4 µg/mL (≈ 12.5 µM) |  |  |  |  |  |  |  |  |  |  |  |  |  |  | 
FC(F)(F)c1cc(/N=N\C2=C3CCCN3CCC2)ccc1Cl |  | 12 µM | 100 µM | inactive | inactive | 9 µM | inactive | > 21 µM | > 100 µM | 33 µM | > 51 µM | 51 µM | 21 µM | 30 µM |  | 
Clc1ccc(COC(Cn2ccnc2)c2ccc(Cl)cc2Cl)c(Cl)c1.O=[N+]([O-])O (configuration not stated) [MICONAZOLE NITRATE] |  |  |  |  |  |  |  |  |  |  |  |  |  |  | 0.25 µg/mL | 
CN1C=C(/N=N/c2ccc(Br)cc2)CCC1 |  | > 100 µM | 100 µM | inactive | inactive | > 100 µM | inactive | 60 µM | 18 µM |  | 100 µM | > 100 µM | > 100 µM | 83 µM |  | 76 µM
CN1CCC/C1=C\N=N\c1ccc(Cl)c(Cl)c1 |  | 53 µM | 100 µM | inactive | inactive | > 100 µM | inactive | 16 µM | > 100 µM | 40 µM | > 23 µM | 23 µM | 90 µM | 39 µM |  | 
CN1C=C(/N=N/c2ccc(Cl)cc2)CCC1 |  | 8 µM | 90 µM | inactive | inactive | 5 µM | inactive | > 58 µM | 20 µM |  | > 100 µM | > 100 µM | 58 µM | > 100 µM |  | 32 µM
Fc1ccc(/N=N\C2=C3CCCCN3CCC2)cc1 |  | > 100 µM | > 100 µM | inactive | inactive | 27 µM | inactive | > 56 µM | > 100 µM |  | 100 µM | > 100 µM | 56 µM | 94 µM |  | 34 µM

— ChEMBL document CHEMBL1144182, “Antimicrobial and cytotoxic arylazoenamines. Part III: antiviral activity of selected classes of arylazoenamines” (Bioorg Med Chem, 2008)
